The values that follow come from ChEMBL document CHEMBL2176984, “Target Selectivity of FimH Antagonists” (J Med Chem, 2012).

In general, inhibition refers to the percentage by which the read-out fell short of the control. For orientation: Cmax means the highest concentration seen after dosing.

Data set [1] concerns the target T1, C-type lectin domain family 4 member C (Homo sapiens) (UniProt Q8WTT0).
T1 sequence (whole entry): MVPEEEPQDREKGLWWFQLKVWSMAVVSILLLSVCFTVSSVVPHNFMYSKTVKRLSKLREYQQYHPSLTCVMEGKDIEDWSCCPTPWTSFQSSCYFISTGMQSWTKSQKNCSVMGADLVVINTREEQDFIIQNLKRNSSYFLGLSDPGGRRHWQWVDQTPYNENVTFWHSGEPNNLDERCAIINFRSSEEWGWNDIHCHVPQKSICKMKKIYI
Briefly: Displacement of biotinylated-TM PAA from human DLEC at 1 mM after 3 hrs by colorimetry. Put shortly:
(§1)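 Proteins were coated overnight at 4 °C in 20 mM HEPES pH 7.4, 150 mM NaCl and 10 mM CaCl2, then blocked with 3% BSA for 2 h at 4 °C. FimH was a CRD-thrombin-6His construct expressed in E. coli HM125; DC-SIGN and DC-SIGNR were CRD-Fc chimeras made in stably transfected CHO-K1. Compound at 1 mM final was co-added with streptavidin-HRP-coupled TM-PAA, incubated 3 h at 25 °C and 350 rpm, then read by ABTS OD 415 nm. No-antagonist signal was set to 100% and no-polymer background to 0%.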

In data set [2] the target is C-type lectin domain family 4 member K (Homo sapiens, UniProt Q9UJ71). Briefly: Displacement of biotinylated-TM PAA from human langerin at 1 mM after 3 hrs by colorimetry. Put shortly:
as §1

The nature of data set [3]: Cmax in mouse. In kind it is ADME, organism-based. To be noted: in vivo.
The target of data set [4] is T2, C-type lectin domain family 6 member A (Homo sapiens) (UniProt Q6EIG7).
T2 sequence (whole entry): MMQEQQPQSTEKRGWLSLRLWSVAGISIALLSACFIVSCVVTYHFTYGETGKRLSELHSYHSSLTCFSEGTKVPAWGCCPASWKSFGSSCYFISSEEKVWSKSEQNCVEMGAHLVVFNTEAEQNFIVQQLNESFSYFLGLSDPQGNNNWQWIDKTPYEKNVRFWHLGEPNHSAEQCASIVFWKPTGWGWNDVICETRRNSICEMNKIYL
The experiment in a line: Displacement of biotinylated-TM PAA from human Dectin-2 at 1 mM after 3 hrs by colorimetry. Put shortly:
as §1

Data set [5] concerns the target T3, CD209 antigen (Homo sapiens) (UniProt Q9NNX6).
T3 sequence (whole entry): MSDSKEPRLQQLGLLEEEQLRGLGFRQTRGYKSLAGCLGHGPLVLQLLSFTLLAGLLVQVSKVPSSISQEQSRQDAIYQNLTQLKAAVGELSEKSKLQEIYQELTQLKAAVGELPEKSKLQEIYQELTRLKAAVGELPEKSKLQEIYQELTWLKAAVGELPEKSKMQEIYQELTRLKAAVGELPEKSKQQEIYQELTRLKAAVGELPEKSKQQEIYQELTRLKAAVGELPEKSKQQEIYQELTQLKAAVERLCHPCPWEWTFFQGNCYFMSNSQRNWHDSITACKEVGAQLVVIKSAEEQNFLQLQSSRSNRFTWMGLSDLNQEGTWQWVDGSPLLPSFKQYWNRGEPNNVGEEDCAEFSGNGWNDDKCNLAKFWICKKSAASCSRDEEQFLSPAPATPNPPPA
Briefly: Displacement of biotinylated-TM PAA from human DC-SIGN at 1 mM after 3 hrs by colorimetry. In a few lines: as §1

Data set [6] deals with T4, Macrophage mannose receptor 1 (Homo sapiens) (UniProt P22897).
T4 sequence (whole entry): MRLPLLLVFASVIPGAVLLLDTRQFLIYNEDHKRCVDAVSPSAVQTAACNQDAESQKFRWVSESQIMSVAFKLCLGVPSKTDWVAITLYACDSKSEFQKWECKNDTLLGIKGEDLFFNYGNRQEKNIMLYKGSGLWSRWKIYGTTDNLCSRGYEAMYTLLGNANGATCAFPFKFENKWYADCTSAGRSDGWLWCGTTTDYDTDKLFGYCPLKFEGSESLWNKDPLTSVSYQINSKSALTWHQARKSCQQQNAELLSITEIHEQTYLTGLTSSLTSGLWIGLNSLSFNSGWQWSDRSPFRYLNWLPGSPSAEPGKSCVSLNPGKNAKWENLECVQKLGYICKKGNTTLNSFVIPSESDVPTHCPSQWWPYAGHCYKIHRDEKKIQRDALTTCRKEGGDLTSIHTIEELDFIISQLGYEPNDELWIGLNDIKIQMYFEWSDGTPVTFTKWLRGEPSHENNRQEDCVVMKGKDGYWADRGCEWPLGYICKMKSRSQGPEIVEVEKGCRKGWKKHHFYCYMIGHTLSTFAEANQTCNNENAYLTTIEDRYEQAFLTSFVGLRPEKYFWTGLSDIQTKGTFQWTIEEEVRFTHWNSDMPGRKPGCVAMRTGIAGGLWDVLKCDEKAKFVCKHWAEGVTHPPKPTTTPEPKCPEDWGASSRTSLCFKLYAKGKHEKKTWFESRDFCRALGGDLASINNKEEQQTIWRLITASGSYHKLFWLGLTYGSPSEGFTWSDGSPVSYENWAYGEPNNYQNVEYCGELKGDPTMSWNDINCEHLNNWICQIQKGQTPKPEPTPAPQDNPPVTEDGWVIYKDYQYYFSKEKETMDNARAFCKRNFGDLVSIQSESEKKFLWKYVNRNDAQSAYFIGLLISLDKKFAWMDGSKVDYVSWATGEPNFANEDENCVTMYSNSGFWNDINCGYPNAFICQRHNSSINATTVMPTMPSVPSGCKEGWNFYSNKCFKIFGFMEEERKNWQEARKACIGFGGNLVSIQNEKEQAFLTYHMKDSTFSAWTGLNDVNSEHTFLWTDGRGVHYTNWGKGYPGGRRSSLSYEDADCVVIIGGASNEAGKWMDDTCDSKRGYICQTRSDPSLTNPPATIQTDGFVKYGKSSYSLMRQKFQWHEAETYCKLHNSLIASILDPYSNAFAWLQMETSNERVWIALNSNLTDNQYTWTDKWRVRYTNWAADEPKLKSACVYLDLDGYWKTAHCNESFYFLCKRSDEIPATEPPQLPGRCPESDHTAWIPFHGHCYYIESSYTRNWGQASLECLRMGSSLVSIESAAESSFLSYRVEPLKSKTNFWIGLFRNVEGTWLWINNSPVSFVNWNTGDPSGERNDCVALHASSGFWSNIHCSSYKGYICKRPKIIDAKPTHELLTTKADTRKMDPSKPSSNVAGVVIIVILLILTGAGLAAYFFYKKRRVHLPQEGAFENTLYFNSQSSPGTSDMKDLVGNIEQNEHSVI
Briefly: Displacement of biotinylated-TM PAA from human MMR at 1 mM after 3 hrs by colorimetry. Put shortly: as §1

Calls of active or inactive are those of the source. The rule behind the calls is not given here.

Chain of C-type lectin domain family 4 member K (Q9UJ71 whole entry, the tested form may be a part): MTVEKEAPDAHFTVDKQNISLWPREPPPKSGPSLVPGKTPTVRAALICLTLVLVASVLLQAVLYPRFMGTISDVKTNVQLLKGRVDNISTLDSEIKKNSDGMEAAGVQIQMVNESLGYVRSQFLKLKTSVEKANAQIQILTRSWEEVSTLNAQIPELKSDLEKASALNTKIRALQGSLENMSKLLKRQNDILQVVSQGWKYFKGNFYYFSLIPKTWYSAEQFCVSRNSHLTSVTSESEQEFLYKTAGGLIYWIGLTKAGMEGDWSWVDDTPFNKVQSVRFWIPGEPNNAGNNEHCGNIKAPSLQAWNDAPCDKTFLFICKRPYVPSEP

`O=C(O)c1ccc(-c2ccc(O[C@H]3O[C@H](CO)[C@@H](O)[C@H](O)[C@@H]3O)cc2)cc1` showed an inhibition in data set [1] of 50%. The inhibition result in data set [2], in data set [4], in data set [5] and in data set [6] was “inactive” in each case. In data set [3], this compound yielded a Cmax of 80 µM.

As for `O=C(O)c1ccc2c(ccn2-c2ccc(O[C@H]3O[C@H](CO)[C@@H](O)[C@H](O)[C@@H]3O)c(Cl)c2)c1`, the inhibition result in data set [1], in data set [2], in data set [4] and in data set [5] was “inactive” in each case. This compound also yielded an inhibition in data set [6] of 58%.

In the case of `CCCCCCCO[C@H]1O[C@H](CO)[C@@H](O)[C@H](O)[C@@H]1O`, the inhibition result in data set [1], in data set [2], in data set [4], in data set [5] and in data set [6] was “inactive” throughout. This compound also gave a Cmax in data set [3] of 144 µM.

For the compound `CN1CCN(c2c(Nc3ccc(O[C@H]4O[C@H](CO)[C@@H](O)[C@H](O)[C@@H]4O)c(Cl)c3)c(=O)c2=O)CC1`, the inhibition entry in data set [1], in data set [2], in data set [4], in data set [5] and in data set [6] was “inactive” throughout.

On to `O=C(O)c1ccc(-c2ccc(O[C@H]3O[C@H](CO)[C@@H](O)[C@H](O)[C@@H]3O)c(Cl)c2)cc1`, for which the inhibition result in data set [1], in data set [4] and in data set [5] was “inactive” throughout. Moreover, the results for the inhibition in data set [2] and in data set [6] were 63% and 54%, respectively. Moreover, the concentration in data set [3] peaked (Cmax) at 97 µM.
